Published values from different studies.
Lines come from different studies, so protocols differ.
Target: cAMP-dependent protein kinase catalytic subunit PRKX (PRKX, Homo sapiens, UniProt P51817)
Sequence (P51817 1-358, as in one of the studies): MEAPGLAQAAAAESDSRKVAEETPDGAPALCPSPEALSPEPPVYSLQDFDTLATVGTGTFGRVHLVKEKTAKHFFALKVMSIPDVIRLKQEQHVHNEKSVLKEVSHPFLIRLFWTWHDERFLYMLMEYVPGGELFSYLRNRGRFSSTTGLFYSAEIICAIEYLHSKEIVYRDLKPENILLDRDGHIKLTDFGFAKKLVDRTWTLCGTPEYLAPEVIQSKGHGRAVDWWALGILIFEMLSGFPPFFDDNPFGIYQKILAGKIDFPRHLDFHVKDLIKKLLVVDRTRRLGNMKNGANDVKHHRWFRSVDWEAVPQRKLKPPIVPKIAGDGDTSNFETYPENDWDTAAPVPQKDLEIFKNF

For `COc1cnc(Nc2cccc(S(N)(=O)=O)c2)nc1N1CCN(c2ccccc2)C(=O)C1`, the remaining binding was 91% (binding; competition with immobilised ligand; 1 µM).
`Cc1c(NC(=O)c2cc(C(N)=O)nc3cc(F)ccc23)c(C(F)(F)F)nn1Cc1ccc(C(C)(C)C)cc1` has a remaining binding of 94% (cell-free assay; competition with immobilised ligand; 1 µM).
`O=C(NCCCN1CCOCC1)c1ccc(Nc2nccc(-c3cc4ccccc4s3)n2)cc1` gave a remaining binding of 85% (binding; competition with immobilised ligand; 1 µM).
The remaining binding of `F[C@@H]1CCN(c2nccc(-c3cnn4ncccc34)n2)C1` is reported as 100% (binding; 1 µM).
With `CNC(=O)Nc1ccc2c(c1)[C@@]1(CC2)OC(=O)N(CC(=O)N(Cc2ccc(F)cc2)[C@@H](C)C(F)(F)F)C1=O` the remaining binding was 100% (cell-free assay; competition with immobilised ligand; 1 µM).
`FC(F)(F)Oc1cccc(-c2cnc3ccc(-c4ccncc4)nn23)c1` has a remaining binding of 85% (cell-free assay; competition with immobilised ligand; 5 µM).
With `O=C(NCCCN1CCOCC1)c1ccc(Nc2ncc(Cl)c(-c3ccc(Cl)s3)n2)cc1` the remaining binding was 100% (binding; competition with immobilised ligand; 1 µM).
The remaining binding of `COCCOc1nc(-c2ccc(Cl)nc2)nc2c1CN(C(=O)c1ncn3ccccc13)CC2` is reported as 100% (cell-free assay; competition with immobilised ligand; 0.1 µM).
With `Cc1cnc(Nc2ccc(C(=O)N3CCC(N4CCCC4)CC3)cc2)nc1-c1cc2ccccc2s1` the remaining binding was 72% (binding; competition with immobilised ligand; 1 µM).
For `COc1ncc2cc3ccccc3nc2c1C#N`, the remaining binding was 82% (cell-free assay; competition with immobilised ligand; 5 µM).
With `c1cnn2ncc(-c3ccnc(N4CCC45COC5)n3)c2c1` the remaining binding was 68% (binding; 1 µM).
`O=C(Nc1c[nH]nc1C(=O)NC1CCNCC1)c1cc(F)cc(F)c1` gave a remaining binding of 94% (binding; competition with immobilised ligand; 1 µM).
For `CO[C@H]1CC[C@H](CNc2ccc(S(=O)(=O)NC(=O)c3ccc(N4CCN(CC5=C(c6ccc(Cl)cc6)CC(C)(C)CC5)CC4)cc3Oc3cnc4[nH]ccc4c3)cc2[N+](=O)[O-])CC1`, the remaining binding was 100% (cell-free assay; competition with immobilised ligand; 1 µM).
For `N[C@H]1CCN(c2nccc(-c3cnn4ncccc34)n2)C1`, the remaining binding was 100% (binding; 1 µM).
`C[C@@H](c1ccc(-n2cnc3c(N)ncnc32)cc1)N1CCc2nn(C)c(Cc3ccccc3)c2C1=O` has a remaining binding of 96% (binding; competition with immobilised ligand; 0.1 µM).
`C[C@@H]1CCN(c2nccc(-c3cnn4ncccc34)n2)C1` gave a remaining binding of 100% (binding; 1 µM).
For `C[C@@H]1CN(c2cc(-c3nn(C)c4ccc(OC5(C)CC5)cc34)ncn2)C[C@H](C)O1`, the remaining binding was 92% (cell-free assay; competition with immobilised ligand; 1 µM).
With `CN(CCCC(F)(F)F)c1nccc(-c2cnn3ncccc23)n1` the remaining binding was 100% (binding; 1 µM).
For `O=C(Nc1cnc(Oc2ccc(F)cc2)nc1)N1CCc2ncccc2[C@@H]1c1ccc(F)cc1`, the remaining binding was 93% (cell-free assay; competition with immobilised ligand; 1 µM).
The remaining binding of `c1cncc(-c2cccc(Nc3nccc(NC4CCCCC4)n3)c2)c1` is reported as 80% (binding; competition with immobilised ligand; 10 µM).
`CN(C)c1ncc(F)c(-c2cnn3ncccc23)n1` gave a remaining binding of 100% (binding; 1 µM).
